High-throughput results: PubChem BioAssay, The Scripps Research Institute Molecular Screening Center
In the library only some 2.3% were active in any assay of this set; here they are far more common.
OXTR potentiator – human OXTR potentiation; P30559; CHO-OTR cells, Fluo-8 calcium fluorescence, potentiator mode; 0% = oxytocin EC15, 100% = EC100; activation, % at 3 µM; 320,000 tested, 0.061% active;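 active means activation above that plate's cutoff, the mean activation of tested compounds plus 3 SD, cut at about 6.6% in these data, passing the limit was not always enough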
Target sequence (P30559 whole entry, looked up): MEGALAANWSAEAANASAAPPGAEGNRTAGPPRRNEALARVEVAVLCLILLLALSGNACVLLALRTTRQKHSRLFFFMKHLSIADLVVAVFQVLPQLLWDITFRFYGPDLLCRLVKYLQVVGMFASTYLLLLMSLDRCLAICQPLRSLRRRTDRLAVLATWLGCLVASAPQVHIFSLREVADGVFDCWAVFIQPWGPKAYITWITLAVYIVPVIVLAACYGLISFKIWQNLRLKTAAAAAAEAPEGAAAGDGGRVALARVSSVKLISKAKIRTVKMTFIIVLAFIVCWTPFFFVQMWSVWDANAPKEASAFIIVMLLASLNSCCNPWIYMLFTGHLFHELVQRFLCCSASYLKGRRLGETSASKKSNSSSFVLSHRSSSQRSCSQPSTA
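Material: CHO-OTR cells, human receptor; compound dosing: single dose, 3.0 µM nominal final compound concentration; schedule: 6 min compound pre-incubation at room temperature, 100 s kinetic read; measured by: kinetic Fluo-8 calcium fluorescence; read-out basis: % activation vs EC15 and EC100 oxytocin; controls: EC15 oxytocin alone as 0%, 75 nM oxytocin as 100%; replicates: singlicate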
TAAR1 antag – antagonists of human TAAR1. AID 624466. CHO RD-HGA16 TAAR1, Fluo-8 calcium fluorescence, antagonist. 360,000 tested, 1.5% active. Q96RJ0. inhibition, % at 3 µM;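 active means inhibition above a per-plate cutoff, the mean inhibition of test compounds on that plate plus 3 SD, cut at about 49% in these data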
Target sequence (Q96RJ0 whole entry, looked up): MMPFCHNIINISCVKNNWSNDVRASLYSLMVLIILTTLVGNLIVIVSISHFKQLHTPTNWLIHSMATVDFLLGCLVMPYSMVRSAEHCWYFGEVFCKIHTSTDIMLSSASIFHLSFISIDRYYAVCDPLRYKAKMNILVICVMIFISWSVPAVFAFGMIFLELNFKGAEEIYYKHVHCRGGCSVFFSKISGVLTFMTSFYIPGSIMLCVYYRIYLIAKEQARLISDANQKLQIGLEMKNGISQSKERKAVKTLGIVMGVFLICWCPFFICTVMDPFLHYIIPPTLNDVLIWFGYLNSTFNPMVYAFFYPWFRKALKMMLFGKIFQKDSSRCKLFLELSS
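test system = CHO RD-HGA16 cells bearing hTAAR1 | replication = singlicate | controls = DMSO-only wells and EC80 β-PEA-stimulated wells | reagent = EC80 β-phenethylamine stimulus | read-out basis = percent inhibition of PEA-evoked calcium signal, max/basal emission ratio | schedule = seeding 17-24 h prior, 75-min 37 °C, 30-min RT dye loading | signal = kinetic Fluo-8 calcium fluorescence measurement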
TAAR1 agonist – human TAAR1 agonism. activation, % at 3 µM. CHO RD-HGA16 TAAR1, Fluo-8 calcium fluorescence; vehicle wells 0%, saturating PEA agonist 100%. AID 624467. Q96RJ0. 360,000 tested, 0.99% active;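 active means activation above the mean activation of all test compounds in the run plus 3 SD, cut at about 38% in these data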
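Repeats: no replicates (n 1) | Material: CHO-derived RD-HGA16 cells with stable Gα16 and human TAAR1 | Technique: Kinetic Fluo-8 calcium fluorescence | Schedule: 17-24 h seeding, 75 min 37 °C dye, 30 min RT | Evaluation: % activation from peak over basal fluorescence ratio, DMSO-to-PEA scaled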
V1R ag counter – V1a receptor agonism, counter-screen for OXTR agonists; activation, % at 3 µM; CHO-V1R cells, Fluo-8 calcium fluorescence, agonist mode; 0% DMSO, 100% 3 nM vasopressin; AID 2797; P37288; 320,000 tested, 0.25% active;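 active means activation above the mean activation of all tested compounds plus 3 SD, per screening run, cut at about 20% in these data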;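 further: signal is peak over basal fluorescence ratio across a 100 second FLIPR read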
OXTR agonist – agonists of human oxytocin receptor; activation, % at 3 µM; CHO-OTR cells, Fluo-8 calcium fluorescence; normalized: DMSO 0%, oxytocin 100%; 320,000 tested, 0.32% active;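 active means activation above the mean of all tested compounds plus 3 SD, cutoff set per screening run, cut at about 20% in these data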;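 further: peak over basal fluorescence ratio from a 100 s FLIPR kinetic read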
TAAR1 ag conf – human TAAR1 agonism, confirmed | 2,400 tested, 82% active | shares compounds with TAAR1 agonist | CHO RD-HGA16 TAAR1, Fluo-8 calcium fluorescence; scaled: DMSO 0%, maximal phenethylamine 100% | activation, % at 3 µM | AID 651783;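 active means activation above a cutoff set at the run's mean compound activation plus 3 SD, cut at about 39% in these data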
Ga16 ag counter – nonselective agonism, TAAR1 counter-screen; shares compounds with TAAR1 agonist; CHO-Ga16 parental, Fluo-8 calcium fluorescence; normalized to maximal ATP response, DMSO zero; activation, % at 3 µM; 2,400 tested, 50% active; AID 651787;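 active means activation above the run cutoff, the mean activation over all tested wells plus 3 SD, cut at about 12% in these data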
TAAR1 desensitize – human TAAR1 agonist that also desensitizes the receptor; shares compounds with TAAR1 agonist; CHO RD-HGA16 hTAAR1, Fluo-8 calcium, beta-PEA response inhibition; inhibition, % at 3 µM; 2,400 tested, 46% active; AID 651951;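 active means inhibition above the run cutoff, the mean inhibition of all test compounds plus 3 SD, cut at about 49% in these data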;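 further: beta-PEA stimulus applied at its EC80; loss of beta-PEA calcium signal after compound pretreatment read as receptor desensitization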
Ga16 nonsel ant – counter-screen for TAAR1 agonists: nonselective Ga16 antagonists; inhibition, % at 3 µM; AID 651952; CHO-Ga16 ATP-induced calcium, Fluo-8 fluorescence; 2,400 tested, 39% active; shares compounds with TAAR1 agonist;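 active means inhibition above the plate's mean compound inhibition plus 3 SD, computed per plate, cut at about 22% in these data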
Numbers stand for hits; – = inactive; · = not tested or not shown.

SMILES | OXTR potentiator | TAAR1 antag | TAAR1 agonist | V1R ag counter | OXTR agonist | TAAR1 ag conf | Ga16 ag counter | TAAR1 desensitize | Ga16 nonsel ant
O=C(Cn1cc(S(=O)(=O)Cc2ccc([N+](=O)[O-])cc2)c2ccccc21)N1CCOCC1 | – | – | – | – | – | · | · | · | ·
c1ccc2c3c([nH]c2c1)CCNC3 | – | 81 | 82 | – | – | 103 | – | 93 | –
Cc1ccc(Nc2cc(C)nc(NCc3ccccc3)n2)cc1 | – | – | 56 | – | – | 88 | 42 | – | 27
Cc1cccc(C(=O)NC(NCCc2ccccc2)C(Cl)(Cl)Cl)c1 (centres undefined) | – | 61.5 | 79.6 | – | – | 68.8 | – | – | –
Cc1ccccc1Nc1nnc(SCc2cc([N+](=O)[O-])cc3c2OCOC3)s1 | – | · | · | – | – | · | · | · | ·
COC(=O)C(C(=O)OC)C(CC(=O)c1ccc(Br)cc1)c1ccccc1 (centres undefined) | · | – | – | · | · | · | · | · | ·
CN1CCN(C2=Cc3ccccc3Sc3cc(F)c(Cl)cc32)CC1 | – | – | 46 | – | – | 38 | 16 | – | 24
Cc1nc(Nc2ccc(C(=O)O)cc2)sc1-c1ccccc1 | – | – | 62 | – | – | 71 | 63 | 61 | 44
COc1ccc(CNCCc2ccccc2)cc1OCC(N)=O | – | – | 52 | – | – | 75 | – | – | –
COc1cccc(C(=O)N[C@H](C(=O)N2CCC[C@H]2C(=O)NCCc2ccccc2Cl)C2CCCCC2)c1 | · | 54.7 | 52.2 | · | · | 79.1 | – | 85.6 | –
O=C(COC(=O)c1ccc(Cl)cc1)NC1CCCCCC1 | – | – | 42 | – | – | – | – | – | –
Cc1ccc(C2=NOC(=O)/C2=C\C=C\c2ccccc2)cc1 | · | – | – | · | · | · | · | · | ·
N/C(Cc1cccc2ccccc12)=N\OC(=O)c1ccccc1F | · | – | 70 | · | · | 81 | – | – | –
CCOc1ccc(NS(=O)(=O)c2ccc(NC(=S)NC(=O)CC(C)C)cc2)cc1 | – | 61 | 72 | 23 | 20 | 70 | 31 | 68 | 39
COc1cccc(N2C(=O)CC(Sc3nc(C)cc(C)n3)C2=O)c1 (centres undefined) | – | – | – | – | – | · | · | · | ·
CCOC(=O)c1csc(NC(=O)CSc2nnnn2-c2ccc(OC)cc2)n1 | – | – | 53 | – | – | – | 16 | – | –
Cc1ccc(C(=O)NCCNC(=O)c2ccc(F)cc2)cn1 | – | – | – | – | – | · | · | · | ·
CCN(CC)c1ccc(/C=C/C(=O)C2C(=O)C=C(C)OC2=O)cc1 (centres undefined) | – | 108 | 406 | 141 | 158 | 536 | 664 | 109 | 105
CCOC(=O)NC(=O)/C(C#N)=C\Nc1ccc(Cl)cc1Cl | – | – | – | – | – | · | · | · | ·
COc1cc(/C=N/Nc2nc(Nc3ccc(C)cc3)nc(-n3nc(C)cc3C)n2)cc(OC)c1OC | – | – | – | – | – | · | · | · | ·
CCOc1ccccc1C(=O)N[C@H](C(=O)Nc1nc2c(s1)CCCC2)C(C)C | – | – | 46 | – | – | 41 | 13 | – | –
O=C(CNCCc1ccccc1)Nc1ccc(C(=O)N2CCCCC2)cc1 | – | – | 46 | – | – | 69 | – | – | –
NC(=O)C1CCN(c2nc(-c3ccccc3C(F)(F)F)cs2)CC1 | – | – | – | – | – | · | · | · | ·
Cc1ccc(S(=O)(=O)N2C[C@H]3N(C(=O)OC(C)C)N(C(=O)OC(C)C)C[C@H](OC(=O)NC4CCCC4)[C@@]3(O)C2)cc1 | · | – | – | · | · | · | · | · | ·
O=C(Nc1ccc(N2CCN(c3ccc(C(F)(F)F)cn3)CC2)nc1)c1cccs1 | – | – | – | – | – | · | · | · | ·
SMILES | OXTR potentiator | TAAR1 antag | TAAR1 agonist | V1R ag counter | OXTR agonist | TAAR1 ag conf | Ga16 ag counter | TAAR1 desensitize | Ga16 nonsel ant
Cc1cc2c(cc1C)-n1nnnc1C(N(C)CCc1ccccc1)C(=O)N2 (centres undefined) | · | – | 54 | · | · | 65 | – | – | –
Cc1ccc(-c2cc(C(=O)Nc3cccnc3)c3ccccc3n2)o1 | – | – | – | – | – | · | · | · | ·
CCCOc1ccc(OC(=O)c2ccc(Br)o2)cc1 | – | 102 | 137 | 64 | 42 | 115 | 95 | 85 | 79
CCN(CC)C(=O)Oc1nnc(SC(C)C)n1-c1ccc(Cl)c(Cl)c1 | – | – | 44.9 | – | – | – | 13.9 | – | –
Nc1[nH]c(C(=O)c2ccc(Br)cc2)c(-c2ccc3ccccc3c2)c1C(=O)NCCc1c[nH]c2ccccc12 | · | – | – | · | · | · | · | · | ·
CC1=NN(c2ccccc2)C(=O)/C1=C\C=C1/N(C)c2ccccc2C1(C)C | – | 50 | 84 | 43 | 34 | 67 | 45 | 57 | 49
CC1=C(CC(=O)O)c2cc(F)ccc2/C1=C/c1ccc(S(C)=O)cc1 (centres undefined) | – | – | – | – | – | · | · | · | ·
CCC(C)(C)NC(=O)C(c1cccc(OC)c1)N(C(=O)c1ccn[nH]1)c1cccc(OC)c1 (centres undefined) | – | – | 50 | – | – | – | 14 | – | 28
COCCNC(=O)c1[nH]c(C(F)(F)F)nc1-c1ccccc1 | · | – | – | · | · | · | · | · | ·
CS(=O)(=O)c1ccccc1C(=O)Nc1ccc(-c2nc3ccccc3[nH]2)cc1 | – | – | – | – | – | · | · | · | ·
COc1ccc(CNC(=O)Nc2nc(C(N)Cc3ccc(F)cc3)cs2)cc1 (centres undefined) | · | 59 | 57 | · | · | 70 | 34 | 66 | 59
NCCCCCc1nnc(SCc2ccc(Cl)c(Cl)c2)o1 | – | – | 50 | – | – | 62 | – | – | –
COc1cccc(OC)c1C(=O)NCCc1ccccc1 | – | – | 80.6 | – | – | 79.6 | – | 63.0 | –
O=C(Oc1ccccc1)N1CCN(C(=O)c2ccco2)CC1 | · | – | – | · | · | · | · | · | ·
O=C(NCCc1ccccc1)C1CCN(C(=O)c2ccc([N+](=O)[O-])cc2)CC1 | – | · | · | – | – | · | – | · | –
CCCCC(=O)Nc1cc([N+](=O)[O-])ccc1Cl | – | – | – | – | – | · | · | · | ·
